Results from ChEMBL document CHEMBL1145383, “Synthesis of stable and potent delta/mu opioid peptides: analogues of H-Tyr-c[D-Cys-Gly-Phe-D-Cys]-OH by ring-closing metathesis” (J Med Chem, 2007).
pEC50, pIC50, pKi: −log10 of the molar value.

What was measured:
[1] = target: Delta-type opioid receptor (Mus musculus, UniProt P32300); assay: Agonist activity at delta opioid receptor in mouse vas deferens assessed as inhibition of electrically-evoked muscle contraction; assay type: functional, tissue-based
Procedure, shortened: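 Mouse vas deferens from male ICR mice (25–30 g), bathed in oxygenated (95% O2/5% CO2) magnesium-free Krebs bicarbonate at 37 °C. Tension 0.5 g, stimulated transmurally at 0.1 Hz with 2.0 ms pulses at supramaximal voltage. Agonist contact 3 min, then rinse and 8 min recovery. IC50 from Hill fit of mean data, n ≥ 4 tissues.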

Mu-type opioid receptor [2] = target: Mu-type opioid receptor (Cavia porcellus, UniProt P97266); assay: Agonist activity at mu opioid receptor in isolated guinea pig ileum assessed as inhibition of electrically-evoked myenteric muscle contraction; assay type: functional, tissue-based
Procedure, shortened: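 Longitudinal muscle-myenteric plexus from male Hartley guinea pigs (150–400 g), in oxygenated (95% O2/5% CO2) Krebs bicarbonate at 37 °C. Tension 1 g, transmural stimulation at 0.1 Hz with 0.4 ms pulses at supramaximal voltage. Agonist left 3 min, then washout and 8 min re-equilibration. IC50 by nonlinear least-squares Hill fit of mean data from at least four tissues.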

[3] = target: Kappa-type opioid receptor (Cavia porcellus, UniProt P41144); assay: Displacement of [3H]U-69593 from kappa opioid receptor in guinea pig brain membrane; assay type: cell membranes
Mu-type opioid receptor [4] = target: T1, Mu-type opioid receptor (Homo sapiens, UniProt P35372); assay: Agonist activity at human mu opioid receptor by [35S]GTP-gamma-S binding assay; assay type: functional
Mu-type opioid receptor [5] = target: T1, Mu-type opioid receptor; assay: Agonist activity at human mu opioid receptor by [35S]GTP-gamma-S binding assay relative to control; assay type: functional
[6] = target: T2, Delta-type opioid receptor (Homo sapiens, UniProt P41143); assay: Agonist activity at human delta opioid receptor by [35S]GTP-gamma-S binding assay; assay type: functional
Procedure, shortened: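 Cells expressing hDOR were incubated with increasing test concentrations plus 0.1 nM [35S]GTPγS, in duplicate, for 90 min at 30 °C. Reaction stopped by vacuum filtration through GF/B filters pretreated with assay buffer. Filters washed four times with ice-cold 15 mM Tris/120 mM NaCl, pH 7.4, and bound label counted by liquid scintillation after overnight extraction.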

[7] = target: T2, Delta-type opioid receptor; assay: Agonist activity at human delta opioid receptor by [35S]GTP-gamma-S binding assay relative to control; assay type: functional

T1 sequence (P35372 whole entry): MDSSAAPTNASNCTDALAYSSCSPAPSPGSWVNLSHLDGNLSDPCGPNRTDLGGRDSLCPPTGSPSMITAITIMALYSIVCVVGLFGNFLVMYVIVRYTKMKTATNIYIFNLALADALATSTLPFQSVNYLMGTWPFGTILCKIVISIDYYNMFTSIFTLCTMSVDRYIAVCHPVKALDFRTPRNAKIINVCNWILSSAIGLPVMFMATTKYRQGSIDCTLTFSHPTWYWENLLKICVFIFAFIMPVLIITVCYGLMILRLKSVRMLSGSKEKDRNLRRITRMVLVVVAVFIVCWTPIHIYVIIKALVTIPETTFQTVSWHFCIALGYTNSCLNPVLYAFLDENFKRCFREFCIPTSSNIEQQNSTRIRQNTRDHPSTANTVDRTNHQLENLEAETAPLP
Chain of Kappa-type opioid receptor (P41144 whole entry): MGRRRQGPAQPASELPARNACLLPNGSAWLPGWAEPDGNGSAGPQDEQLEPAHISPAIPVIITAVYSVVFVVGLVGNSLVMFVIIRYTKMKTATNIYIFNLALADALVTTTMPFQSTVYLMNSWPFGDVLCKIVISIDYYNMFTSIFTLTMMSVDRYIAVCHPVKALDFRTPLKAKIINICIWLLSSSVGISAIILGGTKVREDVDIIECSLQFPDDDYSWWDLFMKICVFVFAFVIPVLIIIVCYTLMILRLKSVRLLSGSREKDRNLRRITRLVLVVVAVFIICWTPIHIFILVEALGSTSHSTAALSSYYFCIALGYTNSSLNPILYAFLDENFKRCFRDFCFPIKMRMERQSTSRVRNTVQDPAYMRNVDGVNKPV
T2 sequence (P41143 whole entry): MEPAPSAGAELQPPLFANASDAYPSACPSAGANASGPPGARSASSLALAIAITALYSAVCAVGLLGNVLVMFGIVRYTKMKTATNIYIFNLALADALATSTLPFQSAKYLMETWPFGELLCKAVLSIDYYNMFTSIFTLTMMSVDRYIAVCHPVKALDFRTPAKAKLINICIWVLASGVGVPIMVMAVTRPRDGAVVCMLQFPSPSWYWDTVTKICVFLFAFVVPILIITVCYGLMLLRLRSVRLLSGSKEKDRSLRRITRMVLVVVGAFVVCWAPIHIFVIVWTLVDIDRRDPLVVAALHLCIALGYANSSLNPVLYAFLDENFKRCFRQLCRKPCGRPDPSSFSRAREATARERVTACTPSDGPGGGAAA
Chain of Mu-type opioid receptor (Cavia porcellus, UniProt P97266) (P97266 whole entry): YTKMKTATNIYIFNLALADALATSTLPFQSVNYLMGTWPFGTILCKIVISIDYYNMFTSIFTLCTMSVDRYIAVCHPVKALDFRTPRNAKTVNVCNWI
Chain of Delta-type opioid receptor (Mus musculus, UniProt P32300) (P32300 whole entry): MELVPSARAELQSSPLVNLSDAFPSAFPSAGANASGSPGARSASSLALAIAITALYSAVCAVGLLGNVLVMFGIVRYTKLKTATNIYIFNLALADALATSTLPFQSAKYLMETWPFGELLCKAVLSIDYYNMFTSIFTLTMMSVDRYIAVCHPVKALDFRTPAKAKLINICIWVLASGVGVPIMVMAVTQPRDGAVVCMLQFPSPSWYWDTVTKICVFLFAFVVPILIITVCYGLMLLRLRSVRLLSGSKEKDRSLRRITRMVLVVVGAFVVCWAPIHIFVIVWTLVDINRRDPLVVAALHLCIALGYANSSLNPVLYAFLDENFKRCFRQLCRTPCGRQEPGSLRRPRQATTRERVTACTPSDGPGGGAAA

Compound	pIC50 [1]	pIC50 (Mu-type opioid receptor [2])	pKi [3]	pEC50 (Mu-type opioid receptor [4])	Emax (Mu-type opioid receptor [5])	pEC50 [6]	Emax [7]
N[C@@H](Cc1ccc(O)cc1)C(=O)N[C@@H]1CCCC[C@H](C(=O)O)NC(=O)[C@H](Cc2ccccc2)NC(=O)CNC1=O	8.47	7.23	5.40	–	–	–	–
C=CC[C@@H](NC(=O)[C@H](Cc1ccccc1)NC(=O)CNC(=O)[C@@H](CC=C)NC(=O)[C@@H](N)Cc1ccc(O)cc1)C(=O)O	8.24	7.47	5.41	–	–	–	–
N[C@@H](Cc1ccc(O)cc1)C(=O)N[C@@H]1C/C=C\C[C@H](C(=O)O)NC(=O)[C@H](Cc2ccccc2)NC(=O)CNC1=O	9.23	8.28	6.24	8.63	65%	9.08	121%
N[C@@H](Cc1ccc(O)cc1)C(=O)N[C@@H]1C/C=C/C[C@H](C(=O)O)NC(=O)[C@H](Cc2ccccc2)NC(=O)CNC1=O	9.12	8.28	7.13	8.58	70%	9.06	128%
